Data set [1] deals with Leishmania amazonensis. Description: Antileishmanial activity against axenic amastigotes of Leishmania amazonensis IFLA/BR/67/PH8 infected in Swiss mouse peritoneal macrophages assessed as reduction of survival rate after 72 hrs by light microscopy analysis. It is filed as functional, organism-based. A digest of the protocol: (§1)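 Peritoneal macrophages were plated on glass coverslips at 1 x 10^6 cells/mL in supplemented RPMI 1640 and allowed to adhere for 2 h at 34°C, 5% CO₂. They were infected for 3 h with stationary-phase promastigotes at 10 parasites per macrophage, washed with PBS, then exposed to compound for 24 or 72 h. Coverslips were fixed and Panoptic-stained, and 300 macrophages per coverslip were counted by light microscopy. EC50 was derived by probit regression.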

The subject of data set [2] is Leishmania amazonensis. Description: Antileishmanial activity against promastigotes of Leishmania amazonensis IFLA/BR/67/PH8 assessed as induction of necrosis using Annexin-V-FITC/PI staining at 2 times IC50 after 4 hrs by flow cytometry (reference value: 2.6%). It is filed as functional. (In general: Flow cytometry measures light scatter and fluorescence of single cells or particles in a stream.)

Data set [3] deals with Leishmania amazonensis. Description: Antileishmanial activity against promastigotes of Leishmania amazonensis IFLA/BR/67/PH8 assessed as induction of early apoptosis using Annexin-V staining at 4 times IC50 after 4 hrs by flow cytometry (reference value: 8.3%). The data set is classed as functional.
The test system of data set [4] is Peritoneal macrophage cell. Description: Immunomodulatory activity in Swiss mouse peritoneal macrophages infected with promastigotes form of Leishmania amazonensis IFLA/BR/67/PH8 assessed as increase of TNFalpha production at 6.25 to 25 uM after 72 hrs by sandwich ELISA. The data set is classed as functional, cell-based. The gist of the method:
(§2)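 Supernatants came from infected macrophages treated for 72 h at 37°C, 5% CO₂. TNF-α, IL-12 and IL-10 were measured by sandwich ELISA at 450 nm against murine recombinant cytokine standards. NO was estimated as nitrite by the Griess reaction at 540 nm against a sodium nitrite standard. LPS (10 mg/L) served as positive control. Three experiments were run in triplicate.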
Background: ELISA stands for enzyme-linked immunosorbent assay.

Data set [5] has as its system Peritoneal macrophage cell. Description: Immunomodulatory activity in Swiss mouse peritoneal macrophages infected with promastigotes form of Leishmania amazonensis IFLA/BR/67/PH8 assessed as increase of IL-10 production at 6.25 to 25 uM after 72 hrs by sandwich ELISA. The data set is classed as functional, cell-based. A digest of the protocol: as §2
Data set [6] in a line: Ratio of compound HC50 to meglumine antimoniate HC50 for human RBC. It is filed as ADME, cell-based. The following applies: erythrocyte.
The nature of data set [7]: Selectivity index, ratio of CC50 for Swiss mouse peritoneal macrophages to EC50 for axenic amastigotes of Leishmania amazonensis IFLA/BR/67/PH8. A digest of the protocol: (§3)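 Promastigote values came from haemocytometer counts after 72 h at 25°C. Axenic amastigote values came from MTT readings after 24 h at 32°C, using amastigotes differentiated at pH 4.6. All 50% values were obtained by probit regression.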

Data set [8] is described as follows: Selectivity index, ratio of HC50 for human RBC to IC50 for promastigotes of Leishmania amazonensis IFLA/BR/67/PH8. A digest of the protocol:
as §3

For data set [9], the system named is Leishmania amazonensis. Description: Antileishmanial activity against axenic amastigotes of Leishmania amazonensis IFLA/BR/67/PH8 infected in Swiss mouse peritoneal macrophages assessed as reduction of survival rate after 24 hrs by light microscopy analysis. The data set is classed as functional, organism-based. The gist of the method: as §1
Data set [10] deals with Leishmania amazonensis. Description: Antileishmanial activity against promastigotes of Leishmania amazonensis IFLA/BR/67/PH8 assessed as viable cells using Annexin-V staining at IC50 after 4 hrs by flow cytometry (reference value: 77%). The data set is classed as functional.
Data set [11] relates to Leishmania amazonensis. Description: Antileishmanial activity against promastigotes of Leishmania amazonensis IFLA/BR/67/PH8 assessed as induction of necrosis using Annexin-V-FITC/PI staining at IC50 after 4 hrs by flow cytometry (reference value: 2.6%). It is filed as functional.
Data set [12] is described as follows: Selectivity index, ratio of CC50 for Swiss mouse peritoneal macrophages to IC50 for promastigotes of Leishmania amazonensis IFLA/BR/67/PH8. The data set is classed as functional. The gist of the method:
as §3

Data set [13] can be described thus: Cytotoxicity against Swiss mouse peritoneal macrophages after 24 hrs by MTT assay. The data set is classed as cell-based, Peritoneal macrophage cell. The gist of the method: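 Macrophages were collected from Swiss mice 5 days after thioglycollate (3%) elicitation. About 1 x 10^6 cells per well were incubated in RPMI 1640 with 10% heat-inactivated FBS and compound for 24 h at 37°C, 5% CO₂. MTT was added for 4 h, followed by 10% SDS, and absorbance was read at 540 nm. CC50 was obtained by probit regression.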
A general note: Tetrazolium dyes change colour on reduction, which living cells bring about.

Data set [14] deals with Leishmania amazonensis. Description: Antileishmanial activity against promastigotes of Leishmania amazonensis IFLA/BR/67/PH8 assessed as induction of necrosis using Annexin-V-FITC/PI staining at 4 times IC50 after 4 hrs by flow cytometry (reference value: 2.6%). The data set is classed as functional.
Data set [15] has as its system Leishmania amazonensis. Description: Antileishmanial activity against promastigotes of Leishmania amazonensis IFLA/BR/67/PH8 assessed as induction of DNA fragmentation at 1 to 4 times IC50 after 24 hrs by agarose gel electrophoresis. It is filed as functional, organism-based. A digest of the protocol: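 Genomic DNA was extracted with phenol/chloroform and run on agarose with GelRed (1:500) for 1 h at […]. Fragmentation was viewed under UV as a qualitative read-out.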

The test system of data set [16] is Leishmania amazonensis. Description: Antileishmanial activity against promastigotes of Leishmania amazonensis IFLA/BR/67/PH8 assessed as induction of late apoptosis using Annexin-V/PI staining at 2 times IC50 after 4 hrs by flow cytometry (reference value: 12.05%). It is filed as functional.
Data set [17] relates to Leishmania amazonensis. Description: Antileishmanial activity against promastigotes of Leishmania amazonensis IFLA/BR/67/PH8 assessed as induction of early apoptosis using Annexin-V staining at IC50 after 4 hrs by flow cytometry (reference value: 8.3%). It is filed as functional.
Data set [18] has as its system Leishmania amazonensis. Description: Antileishmanial activity against promastigotes of Leishmania amazonensis IFLA/BR/67/PH8 assessed as viable cells using Annexin-V staining at 4 times IC50 after 4 hrs by flow cytometry (reference value: 77%). The data set is classed as functional.
The subject of data set [19] is Leishmania amazonensis. Description: Antileishmanial activity against axenic amastigotes of Leishmania amazonensis IFLA/BR/67/PH8 after 24 hrs by MTT assay. The note with it: IFLA/BR/67/PH8, 24 h.
The test system of data set [20] is Leishmania amazonensis. Description: Antileishmanial activity against promastigotes of Leishmania amazonensis IFLA/BR/67/PH8 after 72 hrs by Neubauer haemocytometer counting. The note with it: IFLA/BR/67/PH8, 72 h.
Data set [21] in a line: Ratio of compound CC50 to meglumine antimoniate CC50 for Swiss mouse peritoneal macrophages. The data set is classed as ADME, cell-based, Peritoneal macrophage cell.
Data set [22] deals with Peritoneal macrophage cell. Description: Immunomodulatory activity in Swiss mouse peritoneal macrophages infected with promastigotes form of Leishmania amazonensis IFLA/BR/67/PH8 assessed as increase of IL-12 production at 6.25 to 25 uM after 72 hrs by sandwich ELISA. It is filed as functional, cell-based. A digest of the protocol:
as §2

A short description of data set [23]: Toxicity in human RBC assessed as induction of hemolytic activity after 1 hr by spectrometer analysis. The data set is classed as cell-based, Erythrocyte. The note with it: red blood cells (RBC). The gist of the method:
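A 5% suspension of human erythrocytes in PBS was mixed 4:1 with serial compound dilutions and incubated 1 h at 37°C. The reaction was stopped with PBS (pH 7.2) and spun 10 min at 1000 x g, and supernatant absorbance was read at 540 nm. Haemolysis was expressed relative to a drug-free blank and to water-induced total lysis. HC50 was obtained by probit regression.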

The test system of data set [24] is Leishmania amazonensis. Description: Antileishmanial activity against promastigotes of Leishmania amazonensis IFLA/BR/67/PH8 assessed as induction of late apoptosis using Annexin-V/PI staining at 4 times IC50 after 4 hrs by flow cytometry (reference value: 12.05%). The data set is classed as functional.
The subject of data set [25] is Leishmania amazonensis. Description: Antileishmanial activity against promastigotes of Leishmania amazonensis IFLA/BR/67/PH8 assessed as induction of late apoptosis using Annexin-V/PI staining at IC50 after 4 hrs by flow cytometry (reference value: 12.05%). The data set is classed as functional.
Data set [26] relates to Leishmania amazonensis. Description: Antileishmanial activity against promastigotes of Leishmania amazonensis IFLA/BR/67/PH8 assessed as induction of early apoptosis using Annexin-V staining at 2 times IC50 after 4 hrs by flow cytometry (reference value: 8.3%). It is filed as functional.
A short description of data set [27]: Selectivity index, ratio of HC50 for human RBC to IC50 for axenic amastigotes of Leishmania amazonensis IFLA/BR/67/PH8. A digest of the protocol:
as §3

Data set [28] relates to Leishmania amazonensis. Description: Antileishmanial activity against axenic amastigotes of Leishmania amazonensis IFLA/BR/67/PH8 infected in Swiss mouse peritoneal macrophages assessed as reduction of survival rate at 300 mg/L after 72 hrs by light microscopy analysis. It is filed as functional, organism-based. The gist of the method: as §1
Data set [29] has as its system Leishmania amazonensis. Description: Antileishmanial activity against axenic amastigotes of Leishmania amazonensis IFLA/BR/67/PH8 infected in Swiss mouse peritoneal macrophages assessed as reduction of survival rate at 50 to 300 mg/L after 24 hrs by light microscopy analysis. It is filed as functional, organism-based. The gist of the method: as §1
For data set [30], the system named is Leishmania amazonensis. Description: Antileishmanial activity against promastigotes of Leishmania amazonensis IFLA/BR/67/PH8 assessed as viable cells using Annexin-V staining at 2 times IC50 after 4 hrs by flow cytometry (reference value: 77%). It is filed as functional.
In data set [31] the test system is Peritoneal macrophage cell. Description: Immunomodulatory activity in Swiss mouse peritoneal macrophages infected with promastigotes form of Leishmania amazonensis IFLA/BR/67/PH8 assessed as increase of nitric oxide production at 6.25 to 25 uM after 72 hrs by Griess assay. The data set is classed as functional, cell-based. A digest of the protocol:
as §2

Usually CC50 stands for the concentration that lowers cell viability or growth by half. A higher CC50 goes with lower toxicity to the cells. What is called EC50 is the concentration that produces a half-maximal response. The IC50 is the concentration that gives 50% inhibition. Read a high IC50 as weaker potency. As usually defined, the HC50 is the concentration that lyses half of the red blood cells.

Active and inactive are the calls of the source. The calls are words filed in the database; no cut-off is given here.

For `N#Cc1c(/N=C/c2cc3cc(Br)ccc3[nH]2)sc2c1CCCC2`, the Activity result in data set [1] is “Dose-dependent effect”; in data set [2], 21.7%; in data set [3] it was 5.03%; in data set [9], “Dose-dependent effect”; in data set [10], 76.7%; in data set [11] it was 3.5%. Moreover, the Activity in [14] is on record as 51.9%; in data set [16], 28.5%; in data set [17], 7.1%; in [18], 15.8%; in data set [24] it was 27.2%; in data set [25], 12.5%. In addition, in data set [26], the Activity was 5.2%. For the same compound, the outcome in data set [4], in data set [15] and in data set [22] was Active. For the same compound, the result in data set [5] was inactive. The Ratio in data set [6] was over 14800. For the same compound, the “Ratio CC50/EC50” value in data set [7] is reported as 6.12. In addition, the Selectivity Index in data set [8] was over 237; in [27] it was over 43.2. Besides, the “Ratio CC50/IC50” value in data set [12] turned out to be 33.6. The 50% cytotoxic concentration (CC50) at 24 h in data set [13] is 113 µM. Besides, the EC50 in data set [19] came to 18.5 µM. In addition, in [20], the IC50 stood at 3.37 µM. The selectivity ratio in data set [21] turned out to be 840. Besides, in [23], the HC50 at 1 h was over 800 µM.
Consider Meglumine antimoniate, for which, in data set [28], the outcome was Active. For the same compound, in [7], the Ratio CC50/EC50 is 1.01. In addition, the figures for the Selectivity Index in [8] and in data set [27] were 0.016 and 0.42, respectively. For the same compound, the result in data set [29] was inactive. Besides, in [12], the Ratio CC50/IC50 was 0.04.
Consider `N#Cc1c(/N=C/c2cc3ccccc3[nH]2)sc2c1CCCCC2`, for which the Activity entry in data set [1] is “Dose-dependent effect”; in [2], 31.6%; in data set [3] it was 4.06%; in [9], “Dose-dependent effect”; in data set [10] it was 72.2%; in [11], 12.1%. In addition, the Activity in data set [14] is on record as 54.9%; in data set [16] it was 15.6%; in [17], 4.07%; in data set [18], 15.7%; in data set [30], 19%; in [24], 25.2%. For the same compound, the Activity in data set [25] is recorded as 11.6%; in data set [26], 3.5%. Also, the outcome in data set [4], in data set [5], in data set [22] and in data set [31] was inactive. For the same compound, in data set [7], the “Ratio CC50/EC50” value was determined as 3.1. For the same compound, the Selectivity Index in data set [8] amounted to 97.9; in data set [27], 45.5. The “Ratio CC50/IC50” value in data set [12] was 6.65. Further, the midpoint of cytotoxicity in [13], the CC50 at 24 h, lay at 49.1 µM. In data set [15], the outcome was Active. Further, in data set [19], the response was half-maximal at 15.8 µM (EC50). Half-maximal inhibition in data set [20] (IC50) required 7.37 µM. In addition, in data set [23], the HC50 at 1 h stood at 721 µM.

Source of the values: ChEMBL document CHEMBL3745600, “2-Amino-thiophene derivatives present antileishmanial activity mediated by apoptosis and immunomodulation in vitro” (Eur J Med Chem, 2015).
